Test results published in ChEMBL document CHEMBL2417361, “Investigation of acyclic uridine amide and 5'-amido nucleoside analogues as potential inhibitors of the Plasmodium falciparum dUTPase” (Bioorg Med Chem, 2013).

Key:
[1] = test system: L6; assay: Cytotoxicity against rat L6 cells after 72 hrs by Alamar Blue assay; type: cell-based; conditions: L6, 72 h
How it was run: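 Rat skeletal myoblast L6 line, with podophyllotoxin as control. EC50 is the mean of two independent assays.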

[2] = Selectivity index, ratio of EC50 for rat L6 cells to EC50 for Plasmodium falciparum K1; type: toxicity, cell-based; conditions: read-out: Ratio EC50
[3] = molecular target: T1, Deoxyuridine 5'-triphosphate nucleotidohydrolase, mitochondrial (Homo sapiens, UniProt P33316); assay: Inhibition of recombinant human dUTPase expressed in Escherichia coli BL21 (DE3) using dUTP as substrate by spectrophotometric analysis
T1 sequence (P33316 whole entry): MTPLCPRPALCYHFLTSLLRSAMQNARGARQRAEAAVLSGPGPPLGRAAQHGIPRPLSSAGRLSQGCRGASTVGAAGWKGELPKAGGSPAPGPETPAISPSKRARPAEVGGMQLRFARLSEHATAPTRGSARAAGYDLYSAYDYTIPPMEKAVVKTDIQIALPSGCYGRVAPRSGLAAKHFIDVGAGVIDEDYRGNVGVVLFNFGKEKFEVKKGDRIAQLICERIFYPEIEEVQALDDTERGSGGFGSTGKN
How it was run: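 Human enzyme expressed in IPTG-induced E. coli BL21(DE3) and purified like the parasite enzyme (phosphocellulose, then gel filtration, ≥96% pure). Hydrolysis after rapid mixing was read as proton release using a cresol red/bicine indicator pair (pH 8, 573 nm), with absorbance change kept within 0.1 units. Vmax and KMapp were fitted to the integrated Michaelis–Menten equation.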

[4] = Inhibition of recombinant Plasmodium falciparum dUTPase expressed in Escherichia coli BL21 (DE3) using dUTP as substrate by spectrophotometric analysis
How it was run: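 Recombinant enzyme from IPTG-induced E. coli BL21(DE3), purified by phosphocellulose and gel filtration to ≥96% purity, stored in 10 mM bicine/5 mM MgCl2 pH 8. Stopped-flow mixing of 30 nM PfdUTPase with 50 µM dUTP, 5 mM MgCl2, 1 mg/mL BSA and 100 mM KCl. Proton release tracked with cresol red/bicine (pH 8) at 573 nm. Vmax and KMapp fitted by integrated Michaelis–Menten equation.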

[5] = test system: Plasmodium falciparum; assay: Antiparasitic activity against chloroquine/pyrimethamine-resistant Plasmodium falciparum K1 infected in erythrocytes assessed as parasite growth inhibition after 48 hrs by [3H]-hypoxanthine incorporation assay; type: functional, organism-based
[6] = Selectivity index, ratio of Ki for human dUTPase to Ki for recombinant Plasmodium falciparum dUTPase

Row | Ki [3] [µM] | Ratio Ki [6] | SMILES | EC50 [1] [µM] | selectivity ratio [2] | Ki [4] [µM] | EC50 [5] [µM]
1 |  |  | O=c1ccn(CCCCCCNC(c2ccccc2)(c2ccccc2)c2ccccc2)c(=O)[nH]1 |  | 36 |  | 
2 | 1000 | 13 | O=C(NCCCO)C(c1ccccc1)c1ccccc1 |  |  | > 100 | 
3 |  |  | O=c1ccn(CCCCNC(c2ccccc2)(c2ccccc2)c2ccccc2)c(=O)[nH]1 |  | 9 |  | 
4 | 1000 |  | O=C(CCCn1ccc(=O)[nH]c1=O)NC(c1ccccc1)c1ccccc1 |  |  |  | 
5 | 1000 |  | O=C(CCCn1ccc(=O)[nH]c1=O)NC(c1ccccc1)(c1ccccc1)c1ccccc1 |  |  |  | 
6 | 1000 | 56 | O=C(c1ccccc1)n1c(=O)ccn(CCCNC(=O)C(c2ccccc2)(c2ccccc2)c2ccccc2)c1=O |  |  | > 100 | 
7 |  |  | O=c1ccn(CCCOC(c2ccccc2)(c2ccccc2)c2ccccc2)c(=O)[nH]1 |  | 5 |  | 
8 | 1000 |  | O=C(NCCCn1ccc(=O)[nH]c1=O)C(c1ccccc1)(c1ccccc1)c1ccccc1 |  |  |  | 
9 | 1000 | 400 | O=C(O)CCCn1ccc(=O)[nH]c1=O |  |  | > 100 | 
10 |  |  | O=c1ccn(CCCCCCOC(c2ccccc2)(c2ccccc2)c2ccccc2)c(=O)[nH]1 |  | 19 |  | 
11 |  | 1 | O=C(NCCCO)C(c1ccccc1)(c1ccccc1)c1ccccc1 |  |  |  | 
12 |  |  | O=c1ccn([C@H]2C[C@H](O)[C@@H](CNC(c3ccccc3)(c3ccccc3)c3ccccc3)O2)c(=O)[nH]1 |  |  | 0.2 | 

Row | SMILES | Ki [3] [µM] | Ratio Ki [6] | EC50 [1] [µM] | selectivity ratio [2] | Ki [4] [µM] | EC50 [5] [µM]
13 | O=c1ccn(CCCCOC(c2ccccc2)c2ccccc2)c(=O)[nH]1 | 49 |  | 104 | 7 | 0.5 | 14
14 | O=c1ccn([C@H]2C[C@H](O)[C@@H](CNC(c3ccccc3)c3ccccc3)O2)c(=O)[nH]1 | > 100 |  | > 229 | > 20 | 0.2 | 12
15 | O=c1ccn(CCCCNC(c2ccccc2)c2ccccc2)c(=O)[nH]1 | 63 |  | 99 | 38 | 5.7 | 2.6
16 | O=c1ccn(CCCNC(c2ccccc2)c2ccccc2)c(=O)[nH]1 | 10 |  | 269 | 49 | 5.7 | 5.5
